Laboratory results published in ChEMBL document CHEMBL1671655, “Anidulafungin is fungicidal and exerts a variety of postantifungal effects against Candida albicans, C. glabrata, C. parapsilosis, and C. krusei isolates” (2009).
Values after ≈ are worked out from the molar mass of the structure shown. Active and inactive are the calls of the source. No cut-off for these calls is given here. Starred links: 1 amine or outer side, 2 acyl side, 3 side chain; linkers in the order of their positions; H or OH if unused. Positions of bridges follow the written chain, without caps; N, C: chain ends. Non-standard residues stand in square brackets, D forms with d. Residues, ends and D or L forms follow the SMILES beside them. *: point of attachment. pTerphenylCO(4''-OnC5H11) = CCCCCOc1ccc(-c2ccc(-c3ccc(C(=O)*)cc3)cc2)cc1; Orn(4R-OH,5R-OH) = O=C([C@H](C[C@@H](O)[C@@H](O)N[*:3])N[*:1])[*:2]; hTyr(3S-OH,4S-OH) = N[C@H](C(=O)O)[C@H](O)[C@@H](O)c1ccc(O)cc1; Pro(3S-OH,4S-Me) = C[C@H]1CN[C@H](C(=O)O)[C@H]1O; Hyp = O=C(O)[C@@H]1C[C@@H](O)CN1

Assays:
Candida parapsilosis [1] = assay: Fungicidal activity against Candida parapsilosis isolate 1 assessed as log reduction in bacterial count at 16 times MIC after 48 hrs by time-kill analysis; assay type: functional; details: Lodderomyces parapsilosis, isolate 1, 48 h
How it was run: (§1)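 Isolates subcultured twice on SDA, suspended to 0.5 McFarland, giving ~1 x 10^5 to 5 x 10^5 CFU/ml in MOPS-buffered RPMI 1640 (pH 7.0) with or without drug at multiples of MIC (MIC by CLSI M27-A3). Tubes shaken at 35°C with continuous drug. Sampled at 0–48 h, diluted 10-fold and plated on SDA; CFU counted after 48 h at 35°C. Run twice per isolate; means.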

Candida parapsilosis [2] = assay: Fungicidal activity against Candida parapsilosis isolate 1 assessed as log reduction in bacterial count at MIC after 48 hrs by time-kill analysis; assay type: functional; details: Lodderomyces parapsilosis, isolate 1, 48 h
How it was run: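 Isolates subcultured twice on SDA, then suspended to 0.5 McFarland and diluted into RPMI 1640 (MOPS, pH 7.0) with or without anidulafungin, giving about 1 x 10^5 to 5 x 10^5 CFU/ml. Tubes were shaken at 35°C. Samples were taken at 0, 2, 4, 8, 12, 24 and 48 h, serially diluted 10-fold, plated on SDA, and CFU counted after 48 h at 35°C. Each isolate was run twice; mean values.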

Nakaseomyces glabratus [3] = assay: Fungicidal activity against Candida glabrata isolate 3 assessed as log reduction in bacterial count at 4 times MIC after 48 hrs by time-kill analysis; assay type: functional; details: isolate 3, 48 h; how it was run: as §1
Nakaseomyces glabratus [4] = assay: Fungicidal activity against Candida glabrata isolate 3 assessed as log reduction in bacterial count at MIC after 48 hrs by time-kill analysis; assay type: functional; details: isolate 3, 48 h; how it was run: as §1
Pichia kudriavzevii [5] = assay: Fungicidal activity against Candida krusei isolate ATCC 6258 assessed as log reduction in bacterial count at MIC after 48 hrs by time-kill analysis; assay type: functional; details: isolate ATCC 6258, 48 h; how it was run: as §1
Candida albicans [6] = assay: Fungicidal activity against Candida albicans isolate 1 assessed as log reduction in bacterial count at 4 times MIC after drug exposure for 1 hr followed by washout measured after 48 hrs in the absence of drug by PAFE study; assay type: functional
How it was run: (§2)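 Starting inoculum ~1 x 10^5 to 5 x 10^5 CFU/ml in MOPS-buffered RPMI 1640 (pH 7.0) with drug at multiples of the CLSI M27-A3 MIC. After 1 h at 35°C, cells washed and centrifuged three times at 1,400 x g for 10 min, then resuspended in warm drug-free RPMI. Shaken at 35°C and plated on SDA at 0–48 h; CFU counted after 48 h. Run twice per isolate; means.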

Candida albicans [7] = assay: Fungicidal activity against Candida albicans isolate 2 assessed as log reduction in bacterial count at 16 times MIC after drug exposure for 1 hr followed by washout measured after 48 hrs in the absence of drug by PAFE study; assay type: functional; how it was run: as §2
Candida albicans [8] = assay: Fungicidal activity against Candida albicans isolate 2 assessed as log reduction in bacterial count at MIC after drug exposure for 1 hr followed by washout measured after 48 hrs in the absence of drug by PAFE study; assay type: functional; how it was run: as §2
Candida parapsilosis [9] = assay: Fungicidal activity against Candida parapsilosis isolate 1 assessed as log reduction in bacterial count at 16 times MIC after drug exposure for 1 hr followed by washout measured after 48 hrs in the absence of drug by PAFE study; assay type: functional; details: Lodderomyces parapsilosis; how it was run: as §2
Candida albicans [10] = assay: Antifungal activity against Candida albicans isolate 1 assessed as time period for bacterial growth inhibition at 4 times MIC after 1 hr drug exposure; assay type: functional
How it was run: (§3)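 Inoculum of about 1 x 10^5 to 5 x 10^5 CFU/ml in MOPS-buffered RPMI (pH 7.0), shaken at 35°C and exposed to drug for 1 h. Cells then washed and centrifuged three times and resuspended in drug-free warm RPMI. Samples plated on SDA at 0, 2, 4, 8, 12, 24 and 48 h, with CFU counted after 48 h at 35°C. Run twice per isolate; values are means.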

Candida parapsilosis [11] = assay: Antifungal activity against Candida parapsilosis isolate A assessed as time period for bacterial growth inhibition at 4 times MIC after 1 hr drug exposure; assay type: functional; how it was run: as §3
Candida parapsilosis [12] = assay: Antifungal activity against Candida parapsilosis isolate 1 by CLSI M27-A3 broth microdilution method; assay type: functional; details: Lodderomyces parapsilosis
How it was run: (§4)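 CLSI M27-A3 broth microdilution in RPMI 1640 buffered to pH 7.0 with MOPS. Starting inoculum 0.5 x 10^3 to 2.5 x 10^3 cells/ml, incubated at 35°C. MIC read as the lowest concentration giving >50% growth reduction versus control. Each isolate tested on at least three occasions.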

Nakaseomyces glabratus [13] = assay: Antifungal activity against Candida glabrata isolate 3 by CLSI M27-A3 broth microdilution method; assay type: functional; how it was run: as §4
Candida albicans [14] = assay: Antifungal activity against Candida albicans assessed as time period for bacterial regrowth inhibition after 1 hr drug exposure; assay type: functional
Pichia kudriavzevii [15] = assay: Increase in susceptibility to SDS in Candida krusei isolate ATCC 6258 assessed as cell wall damage at MIC after 1 hr relative to control; assay type: functional, organism-based
How it was run: (§5)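 Cells recovered 8 h after a 1-h drug exposure were grown in YPD with 1% glucose to exponential phase and adjusted to OD599 0.1. Undiluted culture and 10-fold serial dilutions were spotted onto YPD plates containing SDS (0.01 to 0.04%), then incubated 72 h at 30°C. Growth compared with unexposed control cells; triplicate.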

Nakaseomyces glabratus [16] = assay: Increase in susceptibility to SDS in Candida glabrata isolate 1 assessed as cell wall damage at 16 times MIC after 1 hr relative to control; assay type: functional, organism-based; how it was run: as §5
Pichia kudriavzevii [17] = assay: Increase in susceptibility to SDS in Candida krusei isolate ATCC 6258 assessed as cell wall damage at 16 times MIC after 1 hr relative to control; assay type: functional, organism-based; how it was run: as §5
Candida parapsilosis [18] = assay: Increase in susceptibility to calcofluor white in Candida parapsilosis isolate 1 assessed as cell wall damage at MIC after 1 hr relative to control; assay type: functional, organism-based
How it was run: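 Candida given a 1-h anidulafungin pulse in MOPS-buffered RPMI 1640 (pH 7.0) at 35°C, washed three times by centrifugation, and regrown drug-free. Cells collected 8 h later, grown in YPD with 1% glucose to exponential phase, and set to OD599 0.1. Undiluted culture and 10-fold dilutions (4 µl) spotted on YPD plates with calcofluor white, then 30°C for 72 h. Triplicate; compared with no-drug cells.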

Nakaseomyces glabratus [19] = assay: Increase in susceptibility to calcofluor white in Candida glabrata isolate 3 assessed as cell wall damage at 4 times MIC after 1 hr relative to control; assay type: functional, organism-based
How it was run: (§6)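 Cells recovered 8 h after a 1-h drug exposure were grown to exponential phase in YPD with 1% glucose and adjusted to OD599 0.1. Undiluted and 10-fold serially diluted cultures were spotted onto YPD plates containing calcofluor white, then incubated at 30°C for 72 h. Growth compared with no-drug control cells; triplicate.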

Nakaseomyces glabratus [20] = assay: Increase in susceptibility to calcofluor white in Candida glabrata isolate 3 assessed as cell wall damage at 16 times MIC after 1 hr relative to control; assay type: functional, organism-based; how it was run: as §6
Candida albicans [21] = assay: Antifungal activity against Candida albicans isolate 1 assessed as cell wall damage at MIC by Transmission electron microscopy; assay type: functional, organism-based
How it was run: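 Cells recovered 8 h after a 1-h drug exposure were grown on SDA for 24 h at 35°C. Colonies fixed at 4°C in 0.1 M cacodylate (pH 7.2) with 2% glutaraldehyde and 2% paraformaldehyde, ethanol-dehydrated and embedded in Lowicryl K4M. Thin sections examined by transmission EM.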

Candida albicans [22] = assay: Antifungal activity against Candida albicans isolate 1 coincubated with mouse J774 macrophages assessed as macrophage induced bacterial cell killing at 4 times MIC (reference value: 14 +/- 8 %); assay type: functional

With `CCCCCOc1ccc(-c2ccc(-c3ccc(C(=O)N[C@H]4C[C@@H](O)[C@@H](O)NC(=O)[C@@H]5[C@@H](O)[C@@H](C)CN5C(=O)[C@H]([C@@H](C)O)NC(=O)[C@H]([C@H](O)[C@@H](O)c5ccc(O)cc5)NC(=O)[C@@H]5C[C@@H](O)CN5C(=O)[C@H]([C@@H](C)O)NC4=O)cc3)cc2)cc1` [ANIDULAFUNGIN] ({pTerphenylCO(4''-OnC5H11)}-[Orn(4R-OH,5R-OH)]T[Hyp][hTyr(3S-OH,4S-OH)]T[Pro(3S-OH,4S-Me)]; lactam 1-C) the log reduction (Candida parapsilosis [1]) was 3.47 log CFU/ml, the log reduction (Candida parapsilosis [2]) was 1.65 log CFU/ml and the log reduction (Nakaseomyces glabratus [3]) was 2.76 log CFU/ml. The log reduction (Nakaseomyces glabratus [4]) was 1 log CFU/ml, the log reduction (Pichia kudriavzevii [5]) was 2.21 log CFU/ml and the log reduction (Candida albicans [6]) was 1.18. It also gave a log reduction (Candida albicans [7]) of 1.55, a log reduction (Candida albicans [8]) of 0.86 and a log reduction (Candida parapsilosis [9]) of 3.17. It also gave a Time (Candida albicans [10]) of 8 h, a Time (Candida parapsilosis [11]) of 8 h and an MIC (Candida parapsilosis [12]) of 2 µg/mL (≈ 1.75 µM). For the same molecule, the MIC (Nakaseomyces glabratus [13]) was 0.03 µg/mL (≈ 0.0263 µM), the Time (Candida albicans [14]) was “>=12 hr” and the Activity (Pichia kudriavzevii [15]) was “Active”. For the same molecule, the Activity (Nakaseomyces glabratus [16]) was “Active”, the Activity (Pichia kudriavzevii [17]) was “Active” and the Activity (Candida parapsilosis [18]) was “Active”. For the same molecule, the Activity (Nakaseomyces glabratus [19]) was “Active”, the Activity (Nakaseomyces glabratus [20]) was “Active” and the Activity (Candida albicans [21]) was “Active”. For the same molecule, the “inhibition (INH)” value (Candida albicans [22]) was 37%.
